According to ChEMBL document CHEMBL4689842, “EUbOPEN Chemogenomics Library wave 1” (2021):
Values joined by “and” are separate entries in the source; they are usually repeats but may differ in a detail not shown here. Identical values can stand only once.

Tests used:
Fibroblast = test: Multiplex assay against human fibroblast; assay type: toxicity, cell-based; details: 1 µM, compound concentration 1 uM
Method in brief: (§1)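 Tubulin, mitochondrial-mass and membrane-permeability phenotypes are per cents of healthy-nucleus cells. Cells were gated by CellPathfinder machine learning into Hoechst high-intensity objects or normal cells, normal cells into healthy, pyknosed or fragmented nuclei, and pyknosed cells into mitotic or apoptotic. Before that, live cells stained at seeding with Hoechst33342, BioTracker Green Microtubule Cytoskeleton Dye, MitoTracker Red and Annexin V Alexa Fluor 680 were imaged on a CQ1 microscope at 37°C and 5% CO2 after compound addition.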

HEK-293T = test: Multiplex assay against HEK293T; assay type: toxicity, cell-based; details: human, 1 µM, compound concentration 1 uM; method in brief: as §1;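 for Population Tubulin-Different-Phenotype (%): share of the cells with healthy nuclei that show this phenotype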

With CN([C@@H](Cc1ccc(OS(=O)(=O)c2cccc3cnccc23)cc1)C(=O)N1CCN(c2ccccc2)CC1)S(=O)(=O)c1cccc2cnccc12 the “Population Apoptotic (%)” value (Fibroblast; 12 h, replicate 1) was 54% and 75%, the “Population Fragmented Nuclei (%)” value (Fibroblast; 12 h, replicate 1) was 29% and the “Population Healthy Nuclei (%)” value (Fibroblast; 12 h, replicate 1) was 56% and 53%. The “Population Hoechst High Intensity Objects (%)” value (Fibroblast; 12 h, replicate 1) was 8% and 14%, the “Population Membrane Permeable-Phenotype (%)” value (Fibroblast; 12 h, replicate 1) was 45% and the “Population Mitotic Cells (%)” value (Fibroblast; 12 h, replicate 1) was 45% and 25%. The “Population Normal (%)” value (Fibroblast; 12 h, replicate 1) was 91% and 85%, the “Population Pyknosed Nuclei (%)” value (Fibroblast; 12 h, replicate 1) was 13% and 17% and the “Population Tubulin-Different-Phenotype (%)” value (Fibroblast; 12 h, replicate 1) was 57% and 69%. The “Total Cell Count” value (Fibroblast; 12 h, replicate 1) was 348 and 189, the “Population Apoptotic (%)” value (Fibroblast; 12 h, replicate 2) was 50% and 80% and the “Population Fragmented Nuclei (%)” value (Fibroblast; 12 h, replicate 2) was 53% and 70%. For the same compound, the “Population Healthy Nuclei (%)” value (Fibroblast; 12 h, replicate 2) was 39% and 14%, the “Population Hoechst High Intensity Objects (%)” value (Fibroblast; 12 h, replicate 2) was 30% and 41% and the “Population Mitochondria Different-Phenotype (%)” value (Fibroblast; 12 h, replicate 2) was 39% and 60%. The “Population Mitotic Cells (%)” value (Fibroblast; 12 h, replicate 2) was 50% and 20%, the “Population Normal (%)” value (Fibroblast; 12 h, replicate 2) was 69% and 58% and the “Population Pyknosed Nuclei (%)” value (Fibroblast; 12 h, replicate 2) was 6% and 14%. The “Population Tubulin-Different-Phenotype (%)” value (Fibroblast; 12 h, replicate 2) was 82% and 80%, the “Total Cell Count” value (Fibroblast; 12 h, replicate 2) was 84 and 58 and the “Population Apoptotic (%)” value (Fibroblast; 24 h, replicate 1) was 66% and 59%. The “Population Fragmented Nuclei (%)” value (Fibroblast; 24 h, replicate 1) was 23% and 30%, the “Population Healthy Nuclei (%)” value (Fibroblast; 24 h, replicate 1) was 61% and 59% and the “Population Hoechst High Intensity Objects (%)” value (Fibroblast; 24 h, replicate 1) was 15% and 13%. For the same compound, the “Population Membrane Permeable-Phenotype (%)” value (Fibroblast; 24 h, replicate 1) was 30% and 21%, the “Population Mitotic Cells (%)” value (Fibroblast; 24 h, replicate 1) was 33% and 40% and the “Population Normal (%)” value (Fibroblast; 24 h, replicate 1) was 84% and 86%. For the same compound, the “Population Pyknosed Nuclei (%)” value (Fibroblast; 24 h, replicate 1) was 15% and 10%, the “Population Tubulin-Different-Phenotype (%)” value (Fibroblast; 24 h, replicate 1) was 70% and 47% and the “Total Cell Count” value (Fibroblast; 24 h, replicate 1) was 184 and 365. The “Population Fragmented Nuclei (%)” value (Fibroblast; 24 h, replicate 2) was 76% and 52%, the “Population Healthy Nuclei (%)” value (Fibroblast; 24 h, replicate 2) was 14% and 38% and the “Population Hoechst High Intensity Objects (%)” value (Fibroblast; 24 h, replicate 2) was 33% and 25%. For the same compound, the “Population Membrane Permeable-Phenotype (%)” value (Fibroblast; 24 h, replicate 2) was 40% and 25%, the “Population Mitochondria Different-Phenotype (%)” value (Fibroblast; 24 h, replicate 2) was 40% and 33% and the “Population Normal (%)” value (Fibroblast; 24 h, replicate 2) was 66% and 74%. The “Population Pyknosed Nuclei (%)” value (Fibroblast; 24 h, replicate 2) was 8% and 9%, the “Population Tubulin-Different-Phenotype (%)” value (Fibroblast; 24 h, replicate 2) was 60% and 91% and the “Total Cell Count” value (Fibroblast; 24 h, replicate 2) was 51 and 85. The “Population Apoptotic (%)” value (HEK-293T; 12 h, replicate 1) was 32% and 22%, the “Population Fragmented Nuclei (%)” value (HEK-293T; 12 h, replicate 1) was 26% and 15% and the “Population Healthy Nuclei (%)” value (HEK-293T; 12 h, replicate 1) was 31% and 38%. For the same compound, the “Population Hoechst High Intensity Objects (%)” value (HEK-293T; 12 h, replicate 1) was 18% and 15%, the “Population Membrane Permeable-Phenotype (%)” value (HEK-293T; 12 h, replicate 1) was 34% and 31% and the “Population Mitochondria Different-Phenotype (%)” value (HEK-293T; 12 h, replicate 1) was 22%. The “Population Mitotic Cells (%)” value (HEK-293T; 12 h, replicate 1) was 67% and 77%, the “Population Normal (%)” value (HEK-293T; 12 h, replicate 1) was 81% and 84% and the “Population Pyknosed Nuclei (%)” value (HEK-293T; 12 h, replicate 1) was 42% and 46%. For the same compound, the “Population Tubulin-Different-Phenotype (%)” value (HEK-293T; 12 h, replicate 1) was 77% and 86%, the “Total Cell Count” value (HEK-293T; 12 h, replicate 1) was 417 and 601 and the “Population Apoptotic (%)” value (HEK-293T; 12 h, replicate 2) was 15% and 13%. The “Population Fragmented Nuclei (%)” value (HEK-293T; 12 h, replicate 2) was 2% and 3%, the “Population Healthy Nuclei (%)” value (HEK-293T; 12 h, replicate 2) was 73% and the “Population Hoechst High Intensity Objects (%)” value (HEK-293T; 12 h, replicate 2) was 3% and 2%. The “Population Membrane Permeable-Phenotype (%)” value (HEK-293T; 12 h, replicate 2) was 28% and 27%, the “Population Mitochondria Different-Phenotype (%)” value (HEK-293T; 12 h, replicate 2) was 34% and 43% and the “Population Mitotic Cells (%)” value (HEK-293T; 12 h, replicate 2) was 84% and 86%. For the same compound, the “Population Normal (%)” value (HEK-293T; 12 h, replicate 2) was 96% and 97%, the “Population Pyknosed Nuclei (%)” value (HEK-293T; 12 h, replicate 2) was 23% and 22% and the “Population Tubulin-Different-Phenotype (%)” value (HEK-293T; 12 h, replicate 2) was 97%. The “Total Cell Count” value (HEK-293T; 12 h, replicate 2) was 993 and 1067, the “Population Apoptotic (%)” value (HEK-293T; 24 h, replicate 1) was 39% and 33% and the “Population Fragmented Nuclei (%)” value (HEK-293T; 24 h, replicate 1) was 22% and 14%. The “Population Healthy Nuclei (%)” value (HEK-293T; 24 h, replicate 1) was 46% and 51%, the “Population Hoechst High Intensity Objects (%)” value (HEK-293T; 24 h, replicate 1) was 14% and 13% and the “Population Membrane Permeable-Phenotype (%)” value (HEK-293T; 24 h, replicate 1) was 20%. The “Population Mitochondria Different-Phenotype (%)” value (HEK-293T; 24 h, replicate 1) was 50% and 32%, the “Population Mitotic Cells (%)” value (HEK-293T; 24 h, replicate 1) was 60% and 66% and the “Population Normal (%)” value (HEK-293T; 24 h, replicate 1) was 85% and 86%. The “Population Pyknosed Nuclei (%)” value (HEK-293T; 24 h, replicate 1) was 31% and 33%, the “Population Tubulin-Different-Phenotype (%)” value (HEK-293T; 24 h, replicate 1) was 88% and 94% and the “Total Cell Count” value (HEK-293T; 24 h, replicate 1) was 402 and 587.
